Experimental data taken from ChEMBL document CHEMBL2429791, “Preparation of asymmetric urea derivatives that target prostate-specific membrane antigen for SPECT imaging” (J Med Chem, 2013).
Each block holds one compound with its values, some of them ahead of it.

Key:
[1] = molecular target: T1, Glutamate carboxypeptidase 2 (Homo sapiens, UniProt Q04609); experiment: Displacement of [125I]-DCIT from PSMA in human LNCaP cells after 1 hr by gamma counting
LNCaP [2] = experiment: Biodistribution in LNCAP cells in C.B.-17/Icr +/+ Jcl mouse xenografted with human LNCAP and PC3 cells at 25.9 MBq, iv after 30 mins by SPECT/CT analysis; type: ADME, organism-based; conditions: in vivo, 0.5 h
How it was run: (§1)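 Anaesthetised (2.5% isoflurane) LNCaP/PC-3 tumour-bearing mice (20–25 g), kept on a heating pad, given ¹²³I tracer (25.9 MBq in 0.10 mL saline) iv by tail vein, with or without 50 mg/kg 2-PMPA. Pinhole SPECT acquired over 30–64 min (159 keV ±10% window, 32 projections × 60 s, 360°), then CT; images reconstructed by 3D OSEM.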

PC-3 = experiment: Biodistribution in PC3 cells in C.B.-17/Icr +/+ Jcl mouse xenografted with human LNCAP and PC3 cells at 25.9 MBq, iv after 30 mins by SPECT/CT analysis in presence of 2-PMPA; type: ADME, organism-based; conditions: in vivo, 0.5 h
How it was run: as §1

LNCaP [3] = experiment: Biodistribution in LNCAP cells in C.B.-17/Icr +/+ Jcl mouse xenografted with human LNCAP and PC3 cells at 25.9 MBq, iv after 30 mins by SPECT/CT analysis in presence of 2-PMPA; type: ADME, organism-based; conditions: in vivo, 0.5 h
How it was run: as §1

Kidney [4] = experiment: Biodistribution in kidney of C.B.-17/Icr […] Jcl mouse xenografted with human LNCAP and PC3 cells after 2 mins to 3 hrs; type: ADME, organism-based; conditions: in vivo
How it was run: (§2)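 ¹²⁵I-labelled tracer given iv by tail vein to mice (22–24 g) bearing LNCaP (left shoulder) and PC-3 (right shoulder) xenografts of about 5–10 mm, grown from 1–5 × 10⁶ cells in 1:1 Matrigel. n=4 per time point; decapitated at 2 min, 30 min, 1, 3, 6 h. Tissues weighed and counted; uptake as %ID/g, mean ± SD.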

[5] = molecular target: T1, Glutamate carboxypeptidase 2; experiment: Binding affinity to PSMA in human LNCaP cells after 1 hr by gamma counting; type: cell-based
How it was run: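 LNCaP cells plated at 4 × 10⁵ cells/well and grown 48 h (37 °C/5% CO₂), then washed with RPMI 1640 containing 0.5% BSA. Saturation binding used ¹²⁵I-labelled ligand (specific activity 81.4 kBq/nmol), 1 h at 37 °C; nonspecific binding measured with 100 µM non-radioactive iodinated compound. Cells washed, lysed in 0.2 N NaOH, gamma-counted; Kd from Scatchard plots.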

Blood = experiment: Biodistribution in blood of C.B.-17/Icr […] Jcl mouse xenografted with human LNCAP and PC3 cells after 30 mins; type: ADME, organism-based; conditions: in vivo, 0.5 h
Kidney [6] = experiment: Drug excretion in C.B.-17/Icr […] Jcl mouse kidney xenografted with human LNCAP and PC3 cells; type: ADME, tissue-based; conditions: in vivo
LNCaP [7] = experiment: Biodistribution in LNCAP cells in C.B.-17/Icr +/+ Jcl mouse xenografted with human LNCAP and PC3 cells after 2 mins to 3 hrs; type: ADME, organism-based; conditions: in vivo
How it was run: as §2

[8] = Distribution coefficient, log D of the compound; type: physicochemical; conditions: octanol/water
Liver = experiment: Drug excretion in C.B.-17/Icr […] Jcl mouse liver xenografted with human LNCAP and PC3 cells; type: ADME, tissue-based; conditions: in vivo
Liver (Mus musculus) = experiment: Biodistribution in liver of C.B.-17/Icr […] Jcl mouse xenografted with human LNCAP and PC3 cells after 30 to 60 mins; conditions: in vivo
Intestine = experiment: Biodistribution in intestine of C.B.-17/Icr […] Jcl mouse xenografted with human LNCAP and PC3 cells after 30 to 60 mins; type: ADME, organism-based; conditions: in vivo
LNCaP [9] = experiment: Biodistribution in LNCAP cells in C.B.-17/Icr […] Jcl mouse xenografted with human LNCAP and PC3 cells after 30 to 60 mins; type: ADME, organism-based; conditions: in vivo

T1 sequence (Q04609 whole entry): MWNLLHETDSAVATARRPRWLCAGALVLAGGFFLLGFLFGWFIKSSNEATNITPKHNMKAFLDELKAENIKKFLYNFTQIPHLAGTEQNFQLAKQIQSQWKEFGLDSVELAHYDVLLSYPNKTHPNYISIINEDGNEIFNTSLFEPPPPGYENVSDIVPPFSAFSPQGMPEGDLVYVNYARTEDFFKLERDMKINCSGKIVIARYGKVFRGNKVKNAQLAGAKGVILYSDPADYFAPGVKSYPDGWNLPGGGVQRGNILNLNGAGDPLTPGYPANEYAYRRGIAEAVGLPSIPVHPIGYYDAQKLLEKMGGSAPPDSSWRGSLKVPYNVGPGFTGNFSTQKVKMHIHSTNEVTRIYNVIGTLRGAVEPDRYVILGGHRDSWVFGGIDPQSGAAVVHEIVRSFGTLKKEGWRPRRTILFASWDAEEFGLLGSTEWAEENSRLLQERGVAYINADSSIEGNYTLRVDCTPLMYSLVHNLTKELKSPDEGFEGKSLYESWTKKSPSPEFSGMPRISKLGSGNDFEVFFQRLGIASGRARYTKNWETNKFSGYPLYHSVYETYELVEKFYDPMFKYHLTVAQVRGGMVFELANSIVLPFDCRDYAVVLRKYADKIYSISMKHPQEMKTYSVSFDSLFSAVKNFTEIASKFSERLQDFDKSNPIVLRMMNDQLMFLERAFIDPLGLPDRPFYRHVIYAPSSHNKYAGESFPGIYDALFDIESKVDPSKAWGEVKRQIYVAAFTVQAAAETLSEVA

Compound: O=C(O)CC[C@H](NC(=O)N[C@@H](CSC1CC(=O)N(CCCC[C@H](NC(=O)CNC(=O)c2ccccc2)C(=O)O)C1=O)C(=O)O)C(=O)O (some centres undefined)
Ki [1]: 8.06 nM

Compound: O=C(O)CC[C@H](NC(=O)N[C@@H](CSC1CC(=O)N(CCCC[C@H](NC(=O)CCCNC(=O)c2cccc(I)c2)C(=O)O)C1=O)C(=O)O)C(=O)O (some centres undefined)
Ki [1]: 2.95 nM

Compound: CNCC(=O)N[C@@H](CCCCN1C(=O)CC(SC[C@H](NC(=O)N[C@@H](CCC(=O)O)C(=O)O)C(=O)O)C1=O)C(=O)O (some centres undefined)
Ki [1]: 94.8 nM

Compound: O=C(O)CC[C@H](NC(=O)N[C@@H](CSC1CC(=O)N(CCCC[C@H](NC(=O)CNC(=O)c2cccc([123I])c2)C(=O)O)C1=O)C(=O)O)C(=O)O (some centres undefined)
Drug uptake (LNCaP [2]): Active | Drug uptake (PC-3): Not Active | Drug uptake (LNCaP [3]): Not Active

Compound: O=C(O)CC[C@H](NC(=O)N[C@@H](CSC1CC(=O)N(CCCC[C@H](NC(=O)CCCCNC(=O)c2cccc(I)c2)C(=O)O)C1=O)C(=O)O)C(=O)O (some centres undefined)
Ki [1]: 2.14 nM

Compound: O=C(O)CC[C@H](NC(=O)N[C@@H](Cc1ccc(O)c([125I])c1)C(=O)O)C(=O)O
Kd [5]: 143 nM

Compound: CN1C(=O)CC(SC[C@H](NC(=O)N[C@@H](CCC(=O)O)C(=O)O)C(=O)O)C1=O (some centres undefined)
Ki [1]: 62.1 nM

Compound: O=C(O)CC[C@H](NC(=O)N[C@@H](CSC1CC(=O)N(CCCC[C@H](NC(=O)c2cccc(I)c2)C(=O)O)C1=O)C(=O)O)C(=O)O (some centres undefined)
Ki [1]: 2.79 nM

The next lines start with the values.

Ki [1]: 6.26 nM
Compound: O=C(O)CC[C@H](NC(=O)N[C@@H](CSC1CC(=O)N(CCCC[C@H](NC(=O)CCNC(=O)c2cccc(I)c2)C(=O)O)C1=O)C(=O)O)C(=O)O (some centres undefined)

Ki [1]: 376 nM
Compound: O=C(O)CC[C@H](NC(=O)N[C@@H](CS)C(=O)O)C(=O)O

Drug uptake (Kidney [4]): Active | Kd [5]: 20.4 nM | Drug uptake (Blood): Active | Drug excretion (Kidney [6]): Active | Drug uptake (LNCaP [7]): Active | logD [8]: -2.91 | Drug excretion (Liver): Not Active
Compound: O=C(O)CC[C@H](NC(=O)N[C@@H](CCCCNCc1ccc([125I])cc1)C(=O)O)C(=O)O

Drug uptake (Liver (Mus musculus)): Active | Drug uptake (Intestine): Active | Drug uptake (LNCaP [9]): Active
Compound: O=C(O)CC[C@H](NC(=O)N[C@@H](CSC1CC(=O)N(CCCCCNC(=O)CNC(=O)c2cccc([125I])c2)C1=O)C(=O)O)C(=O)O (some centres undefined)

Ki [1]: 4.97 nM
Compound: O=C(O)CC[C@H](NC(=O)N[C@@H](CSC1CC(=O)N(CCCC[C@H](NC(=O)CNC(=O)c2cccc(I)c2)C(=O)O)C1=O)C(=O)O)C(=O)O (some centres undefined)

Ki [1]: 7.91 nM
Compound: O=C(O)CC[C@H](NC(=O)N[C@@H](CSC1CC(=O)N(CCCCCNC(=O)CNC(=O)c2cccc(I)c2)C1=O)C(=O)O)C(=O)O (some centres undefined)
